Measurements reported in ChEMBL document CHEMBL4007447, “Synthesis, biological evaluation and molecular docking study of N-(2-methoxyphenyl)-6-((4-nitrophenyl)sulfonyl)benzamide derivatives as potent HIV-1 Vif antagonists” (Eur J Med Chem, 2017).
Values after ≈ are worked out from the molar mass of the structure shown. Active and inactive are the calls of the source. No cut-off for these calls is given here.

What was measured:
[1] = system: Plasma; assay: Protein binding in Sprague-Dawley rat plasma up to 30 ug/ml after 2 hrs by HPLC analysis; assay type: ADME, cell-free
In short: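 Heparinized arterial plasma from male and female Sprague-Dawley rats incubated with compound at final 30, 20 or 5 μg/mL, 37 °C for 2 h. Free drug separated by 30 kD ultrafiltration (2000 g, 4 °C, 15 min) and measured by HPLC with UV 251 nm; binding = (Dt − Df)/Dt × 100%.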

[2] = Cytotoxicity against human H9 cells assessed as reduction in cell viability after 7 days by MTT assay; assay type: cell-based
In short: (§1)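 MTT viability assay. H9 at 4×10^4 cells/well or PHA-stimulated PBMCs at 5×10^5 cells/well were incubated with serially diluted compound at 37 °C, 5% CO2 for seven days before MTT read-out. CC50 was calculated; mean ± standard deviation of three separate experiments.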

[3] = system: Human immunodeficiency virus 1; assay: Antiviral activity against HIV1 subtype B NL4-3 infected in human H9 cells assessed as reduction in p24 level after 7 days by ELISA; assay type: functional, cell-based; conditions: Human immunodeficiency virus 1, subtype B NL4-3, H9, 168 h
In short: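 H9 cells infected with NL4-3 at MOI 0.03 for 2 h, washed three times, then seeded at 4×10^4 cells/well with serially diluted compound. Incubated 7 days; supernatant p24 measured by in-house ELISA and EC50 calculated. Three separate experiments, mean ± standard deviation.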

[4] = Therapeutic index, ratio of CC50 for human H9 cells to EC50 for HIV1 subtype B NL4-3 infected in human H9 cells
In short: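 Ratio of CC50 to EC50, both measured in H9 cells: MTT cytotoxicity over seven days, and p24 ELISA after 7 days of NL4-3 infection at MOI 0.03.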

[5] = system: Human immunodeficiency virus 1; assay: Inhibition of HIV1 Vif expressed in TREX-hVif-15 cells co-expressing EYFP-N1-tagged human A3G assessed as reduction in Vif-mediated A3G degradation after 48 hrs by flow cytometry; assay type: cell-based
In short: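 TREX-hvif-15 cells, in which Vif is under Tet-On control, were plated at 2×10^5 cells/well and grown overnight. At about 80% confluence they were transfected with EYFP-N1-hA3G. After 6 h the cells were washed, and compounds at varied concentrations were added together with doxycycline to induce Vif. Cells were trypsin-harvested 48 h post-transfection, and EYFP-positive cells were measured by flow cytometry. The no-Vif condition was set to 100%.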

[6] = system: Human immunodeficiency virus 1; assay: Inhibition of HIV1 Vif expressed in TREX-hVif-15 cells co-expressing HA-tagged A3G assessed as reduction in Vif-mediated A3G degradation by measuring increase in A3G expression after 48 hrs by Western blot method; assay type: cell-based
In short: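 TREX-hvif-15 cells were plated at 2×10^5 cells/well and transfected at about 80% confluence with pcDNA3.1-APOBEC3G-HA. At 6 h they were washed and given fresh DMEM/10% FBS, graded compound concentrations, and 0.1 µg/mL doxycycline to induce Vif. Total protein was extracted 48 h post-transfection, and HA tag, Vif and β-actin were read by western blot.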

[7] = Cytotoxicity against human PBMC assessed as reduction in cell viability after 7 days by MTT assay; assay type: cell-based; in short: as §1
[8] = system: Human immunodeficiency virus 1; assay: Antiviral activity against HIV1 subtype B/C isolate KM018 infected in human PBMC assessed as reduction in p24 level after 7 days by ELISA; assay type: functional; conditions: Human immunodeficiency virus 1, subtype B/C isolate KM018, 168 h
[9] = system: Human immunodeficiency virus 1; assay: Antiviral activity against HIV1 subtype B isolate SF162 infected in human PBMC assessed as reduction in p24 level after 7 days by ELISA; assay type: functional; conditions: Human immunodeficiency virus 1, subtype B isolate SF162, 168 h
[10] = system: Human immunodeficiency virus 1; assay: Antiviral activity against HIV1 subtype CRF01-AE isolate TC-1 infected in human PBMC assessed as assessed as reduction in p24 level after 7 days by ELISA; assay type: functional; conditions: Human immunodeficiency virus 1, subtype CRF01-AE isolate TC-1, 168 h
[11] = system: Human immunodeficiency virus 1; assay: Antiviral activity against HIV1 subtype CRF01-AE isolate WAN infected in human PBMC assessed as assessed as reduction in p24 level after 7 days by ELISA; assay type: functional; conditions: Human immunodeficiency virus 1, subtype CRF01-AE isolate WAN, 168 h
[12] = Aqueous solubility in water after 24 to 72 hrs by HPLC based shake flask method; assay type: physicochemical
In short: (§2)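 Equilibrium shake-flask solubility: excess compound placed in water, methanol, ethanol, acetonitrile, ethyl acetate or acetone and shaken 24-72 h at 25 °C. Filtered through 0.22 μm membrane, diluted, and quantified by HPLC on a C18 column with methanol/water 70/30 mobile phase and UV 251 nm. n=3, mean ± SD.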

[13] = Solubility in methanol after 24 to 72 hrs by HPLC based shake flask method; assay type: physicochemical; in short: as §2
[14] = Solubility in ethanol after 24 to 72 hrs by HPLC based shake flask method; assay type: physicochemical; in short: as §2
[15] = Solubility in acetonitrile after 24 to 72 hrs by HPLC based shake flask method; assay type: physicochemical; in short: as §2
[16] = Solubility in ethylacetate after 24 to 72 hrs by HPLC based shake flask method; assay type: physicochemical; in short: as §2
[17] = Solubility in acetone after 24 to 72 hrs by HPLC based shake flask method; assay type: physicochemical; in short: as §2
[18] = system: Human immunodeficiency virus 1; assay: Inhibition of HIV1 NL4-3 Vif expressed in 293T cells co-expressing HA-tagged A3G assessed as reduction in Vif-mediated A3G degradation by measuring increase in A3G expression after 48 hrs by Western blot method; assay type: cell-based
In short: (§3)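 293T cells were plated at 2×10^5 cells/well, grown overnight, and co-transfected at about 80% confluence with pcDNA3.1-APOBEC3G-HA and pNL4-3 (Lipofectamine 2000). Medium was replaced at 6 h with DMEM/10% FBS, then compounds were added at a range of concentrations for 48 h. HA tag, Vif, p24 and β-actin (internal control) in total lysates were read by western blot.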

[19] = system: Human immunodeficiency virus 1; assay: Antiviral activity against HIV1 NL4-3 infected in 293T cells expressing HA-tagged A3G assessed as reduction in Vif expression after 48 hrs by Western blot method; assay type: functional, cell-based; in short: as §3
[20] = 1-octanol/water partition co-efficient, log P of the compound after 2 hrs by shake-flask method; assay type: physicochemical
In short: (§4)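 Octanol and water mutually pre-saturated 24 h at 37 °C; excess compound dissolved in octanol phase by sonication, centrifuged, supernatant mixed 1:1 (v/v) with aqueous phase. Shaken at 120 rpm, 37 °C for 2, 4 or 7 h; phases separated by centrifugation and quantified by HPLC, in triplicate. Log P = lg(Co/Cw).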

[21] = 1-octanol/water partition co-efficient, log P of the compound after 4 hrs by shake-flask method; assay type: physicochemical; in short: as §4
[22] = 1-octanol/water partition co-efficient, log P of the compound after 7 hrs by shake-flask method; assay type: physicochemical; in short: as §4
[23] = N-octanol/water partition co-efficient, log P of the compound in octanol to water phase ratio of 1:1 up to 7 hrs by shake-flask method; assay type: physicochemical
[24] = N-octanol/water partition co-efficient, log P of the compound in octanol to water phase ratio of 1:4 up to 7 hrs by shake-flask method; assay type: physicochemical
[25] = N-octanol/water partition co-efficient, log P of the compound in octanol to water phase ratio of 1:9 up to 7 hrs by shake-flask method; assay type: physicochemical
[26] = system: Human immunodeficiency virus 1; assay: Antiviral activity against HIV1 isolate TC-1 infected in human PBMC assessed as inhibition of p24 expression up to 20 uM after 7 days by Western blot method
[27] = system: Human immunodeficiency virus 1; assay: Antiviral activity against HIV1 isolate TC-1 infected in human PBMC expressing HA-tagged A3G assessed as downregulation of Vif expression after 7 days by Western blot method
[28] = system: Human immunodeficiency virus 1; assay: Inhibition of HIV1 isolate TC-1 Vif infected in […]-stimulated human PBMC expressing HA-tagged A3G assessed as reduction in Vif-mediated A3G degradation up to 20 uM after 7 days by Western blot method
[29] = Stability of the compound in pH 4 buffer solution at 100 uM after 180 hrs by HPLC analysis; assay type: physicochemical; conditions: read-out: Stability
[30] = Stability of the compound in pH 7 buffer solution at 100 uM up to 168 hrs by HPLC analysis; assay type: physicochemical; conditions: pH 7, 168 h
In short: (§5)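 Compound added to pH 4, 7 or 9 buffers at 100 μM final and shaken at 100 rpm, 37 °C. Sampled at 0–168 h (pH 4 and 7) or 0–15 h (pH 9) and analysed by HPLC on C18 with acetonitrile/water containing 0.1% triethylamine (70/30) and UV 248 nm.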

[31] = Drug degradation in pH 9 buffer solution at 100 uM after 15 hrs by HPLC analysis; in short: as §5
[32] = system: Liver; assay: Prodrug activation in human liver microsomes assessed as 2-Amino-N-(2-methoxyphenyl)-6-((4-nitrophenyl)sulfonyl)benzamide formation at 1.5 mg/ml after 20 mins in presence of NADPH by HPLC analysis; assay type: microsome
In short: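 Prodrug (1.5 mg/mL stock, 1.5 μL) incubated with human liver microsomes in 0.1 M phosphate buffer pH 7.4 with NADPH-generating system at 37 °C for 0, 5, 10, 15, 20 and 40 min. Stopped with methanol, centrifuged, supernatant dried under nitrogen, redissolved in mobile phase, analysed by HPLC and HPLC-MS.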

In the case of COc1ccccc1NC(=O)c1c(N)cccc1S(=O)(=O)c1ccc([N+](=O)[O-])cc1, the PPB [1] is reported as “Active”, the CC50 at 168 h [2] is reported as no less than 462 µM and the EC50 [3] is reported as 1400 to 1540 nM. The “Ratio CC50/EC50” value [4] was 300, the inhibition [5] was “Dose-dependent effect” and the inhibition [6] was “Dose-dependent effect”. For the same compound, the CC50 at 168 h [7] was greater than 468 µM, the EC50 [8] was 17.8 µM and the EC50 [9] was 17.8 µM. It also gave an EC50 [10] of 522 nM, an EC50 [11] of 2950 nM and a solubility thermodynamic [12] of 0.66 µg/mL (≈ 0.00154 mM). The solubility thermodynamic [13] was 814 µg/mL (≈ 1.9 mM), the solubility thermodynamic [14] was 284 µg/mL (≈ 0.664 mM) and the solubility thermodynamic [15] was 9090 µg/mL (≈ 21.3 mM). The solubility thermodynamic [16] was 4380 µg/mL (≈ 10.2 mM), the solubility thermodynamic [17] was 22.4 mg/mL (≈ 52.4 mM) and the inhibition [18] was “Dose-dependent effect”. For the same compound, the Activity [19] was “Dose-dependent effect”, the logP at 2 h [20] was 2.41 and the logP at 4 h [21] was 2.4. The logP at 7 h [22] was 2.4, the logP at 7 h [23] was 2.4 and the logP at 7 h [24] was 2.53. For the same compound, the logP at 7 h [25] was 2.55, the inhibition [26] was “Active” and the Activity [27] was “Active”. For the same compound, the inhibition [28] was “Active”.
With COc1ccccc1NC(=O)c1c(NC(=O)CN)cccc1S(=O)(=O)c1ccc([N+](=O)[O-])cc1 the remaining at 180 h, 100 µM [29] was 50%, the CC50 at 168 h [2] was 196 µM and the EC50 [3] was 248 nM. The “Ratio CC50/EC50” value [4] was 790, the solubility thermodynamic [12] was 1730 µg/mL (≈ 3.57 mM) and the Stability [30] was “Stable”. The Drug degradation [31] was greater than 90% and the Drug metabolism [32] was “Metabolite_Detected”.
